Data as given in paper PMC4470291 (Biochemistry, 2009).
Values belong to the compound of their own block, whether it stands above or below them. Square brackets hold non-standard residues; d marks the D form. Peptide text beside a SMILES is read from it. * marks the point of attachment. AMC = Cc1cc(=O)oc2cc(N*)ccc12; Pip = O=C(O)[C@@H]1CCCCN1; Cbz = O=C(OCc1ccccc1)*; AEEA = NCCOCCOCC(=O)O

Columns and labels:
[1] = target: T1, APCE (Homo sapiens, UniProt Q12884); assay: APCE inhibition, fluorogenic substrate Z-Gly-Pro-AMC; format: biochemical; details: for inhibitory effect on APCE: result in words
T1 sequence (Q12884 24-760 limits assumed): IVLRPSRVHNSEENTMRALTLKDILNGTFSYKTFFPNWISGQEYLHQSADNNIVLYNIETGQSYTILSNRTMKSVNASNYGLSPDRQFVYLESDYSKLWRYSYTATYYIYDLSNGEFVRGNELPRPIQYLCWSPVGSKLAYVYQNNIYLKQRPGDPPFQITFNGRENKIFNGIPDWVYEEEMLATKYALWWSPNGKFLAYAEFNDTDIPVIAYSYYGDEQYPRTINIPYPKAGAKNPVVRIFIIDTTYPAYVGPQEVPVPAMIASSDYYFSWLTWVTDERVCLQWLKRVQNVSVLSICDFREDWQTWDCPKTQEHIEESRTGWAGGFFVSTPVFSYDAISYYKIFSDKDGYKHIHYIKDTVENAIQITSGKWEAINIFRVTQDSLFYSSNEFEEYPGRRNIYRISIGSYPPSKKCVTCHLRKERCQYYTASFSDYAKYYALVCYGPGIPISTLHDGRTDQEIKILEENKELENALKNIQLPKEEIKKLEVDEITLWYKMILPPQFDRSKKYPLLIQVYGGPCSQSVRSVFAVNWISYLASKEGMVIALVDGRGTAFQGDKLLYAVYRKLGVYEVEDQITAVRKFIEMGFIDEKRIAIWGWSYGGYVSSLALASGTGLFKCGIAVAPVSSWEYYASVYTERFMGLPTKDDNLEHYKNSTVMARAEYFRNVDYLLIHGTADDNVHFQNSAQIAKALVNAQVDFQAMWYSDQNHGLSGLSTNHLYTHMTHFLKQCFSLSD
Method in brief: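 Human-plasma-purified APCE in 25 mM sodium phosphate, pH 7.5, with 1.0 mM EDTA and 4% methanol; 20 min at 22 °C. Z-Gly-Pro-AMC at five concentrations (10–500 μM range) crossed with four inhibitor concentrations around the expected Ki. Released AMC followed over time (ex 360/em 460 nm) against an AMC standard curve. Competitive mode set by Lineweaver–Burk; Ki from competitive-equation fit, best fit ± standard error.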

[2] = target: T1, APCE; assay: Cleavage of inhibitor by APCE during incubation; format: biochemical; details: for hydrolysis of inhibitor by APCE: lengthy incubations with APCE
[3] = target: T2, DPPIV (Homo sapiens, UniProt P27487); details: read-out: Ki for DPPIV; cited from earlier work
T2 sequence (P27487 whole entry, species assumed): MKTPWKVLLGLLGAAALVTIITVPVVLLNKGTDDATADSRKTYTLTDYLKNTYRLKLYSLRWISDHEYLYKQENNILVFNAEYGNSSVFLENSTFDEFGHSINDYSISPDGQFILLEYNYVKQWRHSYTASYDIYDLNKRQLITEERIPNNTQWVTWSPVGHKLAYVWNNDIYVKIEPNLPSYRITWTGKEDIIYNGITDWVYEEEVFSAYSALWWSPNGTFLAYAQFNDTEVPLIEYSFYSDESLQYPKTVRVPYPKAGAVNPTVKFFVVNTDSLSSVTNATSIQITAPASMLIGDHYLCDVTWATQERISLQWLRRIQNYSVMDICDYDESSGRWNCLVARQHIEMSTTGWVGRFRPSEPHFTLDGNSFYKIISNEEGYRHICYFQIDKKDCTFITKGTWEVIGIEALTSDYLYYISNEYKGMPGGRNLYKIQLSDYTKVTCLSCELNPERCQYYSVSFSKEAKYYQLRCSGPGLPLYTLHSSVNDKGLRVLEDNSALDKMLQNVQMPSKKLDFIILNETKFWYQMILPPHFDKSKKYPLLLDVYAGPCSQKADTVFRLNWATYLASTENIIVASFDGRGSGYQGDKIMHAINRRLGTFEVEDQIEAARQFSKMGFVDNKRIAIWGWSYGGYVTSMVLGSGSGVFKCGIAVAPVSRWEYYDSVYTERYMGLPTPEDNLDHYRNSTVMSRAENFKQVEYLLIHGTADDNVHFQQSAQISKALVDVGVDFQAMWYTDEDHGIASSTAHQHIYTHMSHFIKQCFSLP

[4] = target: FAP; details: read-out: Ki for FAP; cited from earlier work
[5] = test system: recombinant FAP; details: cited from earlier work
[6] = target: T1, APCE; assay: Kinetics of fluorogenic substrate cleavage by APCE; format: biochemical; details: for kcat, APCE / Km: pH 7.5, 22 °C, 20 min; for Km: read-out: Km, APCE
[7] = test system: CSCC[C@H](N)C(=O)N[C@@H](CCC(=O)O)C(=O)N1CCC[C@H]1C(=O)N[C@@H](CC(C)C)C(=O)NCC(=O)N[C@@H](CCCNC(=N)N)C(=O)N[C@@H](CCC(N)=O)C(=O)N[C@@H](CC(C)C)C(=O)N[C@H](C(=O)N[C@@H](CO)C(=O)NCC(=O)N1CCC[C@H]1C(=O)Nc1ccc2c(C)cc(=O)oc2c1)[C@@H](C)O; assay: Kinetics of fluorogenic substrate cleavage by APCE; format: biochemical, human; details: other: pH 7.5, 22 °C, 20 min
[8] = test system: CSCC[C@H](N)C(=O)N[C@@H](CCC(=O)O)C(=O)N1CCC[C@H]1C(=O)N[C@@H](CC(C)C)C(=O)NCC(=O)N[C@@H](Cc1c[nH]c2ccccc12)C(=O)N[C@@H](CCC(N)=O)C(=O)N[C@@H](CC(C)C)C(=O)N[C@H](C(=O)N[C@@H](CO)C(=O)NCC(=O)N1CCC[C@H]1C(=O)Nc1ccc2c(C)cc(=O)oc2c1)[C@@H](C)O; assay: Kinetics of fluorogenic substrate cleavage by APCE; format: biochemical, human; details: other: pH 7.5, 22 °C, 20 min
[9] = target: T2, DPPIV; assay: Kinetics of fluorogenic substrate cleavage by DPPIV; format: biochemical

Compound: FR-peg-G-pipecolinic acid
inhibitory effect on APCE [1]: neither of which appeared to have any inhibitory effect

hydrolysis of inhibitor by APCE [2]: slowly hydrolyzed
Compound: CC(C)C[C@H](NC(=O)[C@H](CCC(N)=O)NC(=O)[C@H](CCCNC(=N)N)NC(=O)[C@@H](N)Cc1ccccc1)C(=O)N[C@H](C(=O)N[C@@H](CO)C(=O)NCC(=O)N1CCCC[C@H]1C(=O)N[C@@H](CC(N)=O)C(=O)N[C@@H](CCC(N)=O)C(=O)N[C@@H](CCC(=O)O)C(=O)N[C@@H](CCC(N)=O)C(=O)N[C@H](C(=O)O)C(C)C)[C@@H](C)O [Inhibitor 1, FRQLTSG-pipecolinyl-NQEQV] (H-FRQLTSG[Pip]NQEQV-OH; N-terminus assumed)

fraction of inhibitor cleaved by APCE ([2]; 1 h incubation, LC/MS): ~6% | hydrolysis of inhibitor by APCE [2]: slowly hydrolyzed
Compound: CC(C)[C@H](NC(=O)[C@H](CCC(N)=O)NC(=O)[C@H](CCC(=O)O)NC(=O)[C@H](CCC(N)=O)NC(=O)[C@H](CC(N)=O)NC(=O)[C@@H]1CCCCN1C(=O)CNC(=O)COCCOCCNC(=O)[C@H](CCCNC(=N)N)NC(=O)[C@@H](N)Cc1ccccc1)C(=O)O [Inhibitor 2, FR-peg-G-pipecolinyl-NQEQV] (H-FR[AEEA]G[Pip]NQEQV-OH; N-terminus assumed)

inhibitory effect on APCE [1]: lacked inhibitory properties
Compound: N=C(N)NCCC[C@H](NC(=O)[C@@H](N)Cc1ccccc1)C(=O)NCCOCCOCC(=O)NCC(=O)N1CCCC[C@H]1C(N)=O [Inhibitor 11, FR-peg-G-pipecolinamide] (H-FR[AEEA]G[Pip]-NH2; N-terminus assumed)

Compound: CC(=O)NCC(=O)N1CCCC1C#N (stereo not drawn) [acetyl-Gly-Pro-nitrile]
Ki [3]: 61 µM | Ki [4]: 6.8 µM

kcat, APCE [6]: 0.607 ± 0.02 s⁻¹ | Km [6]: 90 ± 9 µM
Compound: Cc1cc(=O)oc2cc(NC(=O)[C@@H]3CCCN3C(=O)CNC(=O)OCc3ccccc3)ccc12 [Z-GP-AMC, benzyloxycarbonyl- (Z-) Gly-Pro-AMC] (Cbz-Gly-Pro-{AMC})
increase in catalytic efficiency of recombinant FAP as opposed to Gly-Pro-AMC [5]: ~18 fold

change of Ki relative to inhibitor 2 (P7 Arg replaced with Gly) ([1]; printed as Ki reduced): ~4 fold
Compound: CC(C)[C@H](NC(=O)[C@H](CCC(N)=O)NC(=O)[C@H](CCC(=O)O)NC(=O)[C@H](CCC(N)=O)NC(=O)[C@H](CC(N)=O)NC(=O)[C@@H]1CCCCN1C(=O)CNC(=O)COCCOCCNC(=O)CNC(=O)[C@@H](N)Cc1ccccc1)C(=O)O [Inhibitor 3, FG-peg-G-pipecolinyl-NQEQV] (H-FG[AEEA]G[Pip]NQEQV-OH; N-terminus assumed)

Compound: NQEQV
inhibitory effect on APCE [1]: neither of which appeared to have any inhibitory effect

Compound: APCE (Homo sapiens)
Km [7]: 21 ± 2 µM | kcat [7]: 1.17 ± 0.0383 s⁻¹ | kcat/Km [7]: 55000 M⁻¹ s⁻¹ | Km [8]: 70 ± 6 µM | kcat [8]: 0.922 ± 0.025 s⁻¹ | kcat/Km [8]: 13200 M⁻¹ s⁻¹

Compound: Cc1cc(=O)oc2cc(NC(=O)[C@@H]3CCCN3C(=O)CN)ccc12 [GP-AMC, Gly-Pro-7-amido-4-methylcoumarin] (H-Gly-Pro-{AMC})
kcat, APCE [6]: 0.485 ± 0.0183 s⁻¹ | Km [6]: 455 ± 42 µM | kcat/Km of APCE lower than the other three substrates ([6]; vs MEPLGRQLTSGP-AMC, MEPLGWQLTSGP-AMC, Z-GP-AMC): 6–51 fold | kcat/Km of DPPIV higher than that of APCE [9]: ~30 fold | kcat, DPPIV ([9]; pH 7.5, 22 °C, 20 min): 1.985 ± 0.102 s⁻¹ | Km ([9]; read-out: Km, DPPIV, pH 7.5, 22 °C, 20 min): 63 ± 6 µM
